According to ChEMBL document CHEMBL1156197, “Design, synthesis and evaluation of novel 2-thiophen-5-yl-3H-quinazolin-4-one analogues as inhibitors of transcription factors NF-kappaB and AP-1 mediated transcriptional activation: Their possible utilization as anti-inflammatory and anti-cancer agents” (Bioorg Med Chem, 2010):
Active and inactive are the calls of the source. No cut-off for these calls is given here.

How the values were obtained:
[1] = test system: HEK293; experiment: Inhibition of NF-kappaB expressed in HEK293 cells assessed as inhibition of TNF-alpha-stimulated transcriptional activation at 10 uM treated 24 hrs before TNFalpha challenge measured after 20 to 24 hrs by luciferase reporter gene assay; type: cell-based
Summary of the method: (§1)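 Compounds in 0.1% DMSO (10 µM–1 nM) were added to replicate wells for 24 h. Cells were then stimulated with TNF-α for 20–24 h and read with Bright-Glo luciferase. Mean RLU was normalized to the maximal control; IC50 came from a six-point dose response.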

[2] = target: Transcription factor Jun (Homo sapiens) (UniProt P05412); experiment: Inhibition of AP-1 expressed in HEK293 cells assessed as PMA-stimulated transcriptional activation at 10 uM treated 24 hrs before PMA challenge measured after 20 to 24 hrs by luciferase reporter gene assay; type: cell-based
Summary of the method: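 HEK-293 cells stably carrying a minimal-promoter luciferase construct with tandem AP-1 elements (TGACTAA) were plated at 5 × 10⁴ cells/well and held 24 h at 37 °C in 5% CO₂. Compounds in 0.1% DMSO (10 µM–1 nM) were added to replicate wells for 24 h. Cells were then stimulated with PMA for 20–24 h and read with Bright-Glo luminescence. Mean RLU was normalized to the maximal control; IC50 came from a six-point dose response.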

[3] = test system: HEK293; experiment: Cytotoxicity against TNF-alpha-stimulated HEK293 cells at 10 uM treated 24 hrs before TNFalpha challenge measured after 20 to 24 hrs; type: cell-based; details: human, hek293, 10 µM
[4] = Inhibition of NF-kappaB expressed in HEK293 cells assessed as inhibition of TNF-alpha-stimulated transcriptional activation treated 24 hrs before TNFalpha challenge measured after 20 to 24 hrs by luciferase reporter gene assay; type: cell-based; summary of the method: as §1
[5] = test system: Rattus norvegicus; experiment: Antiinflammatory activity against carrageenan-induced paw edema in Sprague-Dawley rat assessed as reduction in paw volume at 50 mg/kg, po dosed 1 hr before carrageenan challenge measured after 3 hrs by plethysmometry; type: functional; design: scale not given: the % may be the effect or the level left
[6] = test system: Mus musculus; experiment: Inhibition of LPS-stimulated NF-kappaB activation in transgenic FVB mouse assessed as decrease in NF-kappaB activity at 50 mg/kg, po QD for 3 days before LPS challenge measured after 3 hrs by bioluminescence based luciferase reporter gene assay relative to control; type: functional; design: scale not given: the % may be the effect or the level left
[7] = test system: LNCaP; experiment: Cytotoxicity against human LNCAP cells; type: functional, cell-based
[8] = test system: PC-3; experiment: Cytotoxicity against human PC3 cells; type: functional, cell-based
[9] = test system: TCC-SUP; experiment: Cytotoxicity against human TCCSUP cells; type: functional, cell-based

Sequence of Transcription factor Jun (Homo sapiens) (P05412 whole entry): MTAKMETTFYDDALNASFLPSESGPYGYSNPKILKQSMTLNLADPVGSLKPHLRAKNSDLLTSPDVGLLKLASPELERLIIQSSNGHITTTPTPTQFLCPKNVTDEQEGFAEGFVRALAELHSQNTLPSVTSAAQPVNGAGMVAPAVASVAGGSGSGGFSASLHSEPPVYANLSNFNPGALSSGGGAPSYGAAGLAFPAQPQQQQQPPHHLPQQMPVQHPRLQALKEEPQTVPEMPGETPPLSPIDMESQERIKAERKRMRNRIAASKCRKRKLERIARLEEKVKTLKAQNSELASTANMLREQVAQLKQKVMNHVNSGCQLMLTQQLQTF

SMILES	inhibition [2]	IC50 [4]	inhibition [1]	Activity [3]	Activity [5]	Activity [6]	Activity [7]	Activity [8]	Activity [9]
CC(=O)c1ccc(-n2c(-c3cc(-c4ccc(Cl)cc4)c(N4CCOCC4)s3)nc3ccccc3c2=O)cc1	7%	–	0%	Non-toxic	–	–	–	–	–
O=c1c2ccccc2nc(-c2cc(-c3ccc(Cl)cc3)c(N3CCOCC3)s2)n1-c1ccccc1	0%	–	0%	Non-toxic	–	–	–	–	–
CSc1ccc(-c2cc(-c3nc4ccccc4c(=O)n3-c3cccc(C)c3)sc2N2CCOCC2)cc1	14%	–	11%	Non-toxic	–	–	–	–	–
Cc1cccc(-n2c(-c3cc(-c4ccc(Cl)cc4)c(N4CCOCC4)s3)nc3ccccc3c2=O)c1	10%	–	28%	Non-toxic	–	–	–	–	–
Cc1ccccc1-n1c(-c2cc(-c3ccc(S(C)(=O)=O)cc3)c(N3CCOCC3)s2)nc2ccccc2c1=O	52%	–	51%	Non-toxic	–	–	–	–	–
COc1ccccc1-n1c(-c2cc(-c3ccncc3)c(N3CCOCC3)s2)nc2ccccc2c1=O	33%	12.2 µM	55%	Non-toxic	42%	–	–	–	–
CS(=O)(=O)c1ccc(-c2cc(-c3nc4ccccc4c(=O)n3-c3ccc(Cl)cc3)sc2N2CCOCC2)cc1	7%	–	0%	Non-toxic	–	–	–	–	–
CS(=O)(=O)c1ccc(-c2cc(-c3nc4ccccc4c(=O)n3-c3ccccc3)sc2N2CCOCC2)cc1	28%	–	9%	Non-toxic	–	–	–	–	–
Cc1ccc(-n2c(-c3cc(-c4ccc(Cl)cc4)c(N4CCOCC4)s3)nc3ccccc3c2=O)cc1	27%	–	15%	Non-toxic	–	–	–	–	–
Cc1ccccc1-n1c(-c2cc(-c3ccccc3)c(N3CCOCC3)s2)nc2ccccc2c1=O	27%	–	23%	Non-toxic	–	–	–	–	–
CC(=O)Nc1ccc(-c2cc(-c3nc4ccccc4c(=O)n3-c3ccccc3)sc2N2CCOCC2)cc1	26%	–	7%	Non-toxic	–	–	–	–	–
O=c1c2ccccc2nc(-c2cc(-c3ccc(Cl)cc3)c(N3CCOCC3)s2)n1-c1ccc(Cl)cc1	14%	–	0%	Non-toxic	–	–	–	–	–
COc1ccccc1-n1c(-c2cc(-c3ccc(S(C)(=O)=O)cc3)c(N3CCOCC3)s2)nc2ccccc2c1=O	33%	9.2 µM	55%	Non-toxic	63%	–	–	–	–
CC(=O)Nc1ccc(-c2cc(-c3nc4ccccc4c(=O)n3-c3cccc(C)c3)sc2N2CCOCC2)cc1	13%	–	35%	Non-toxic	–	–	–	–	–
Cc1cccc(-n2c(-c3cc(-c4ccncc4)c(N4CCOCC4)s3)nc3ccccc3c2=O)c1	35%	–	42%	Non-toxic	–	–	–	–	–
COc1ccc(-n2c(-c3cc(-c4ccc(S(C)(=O)=O)cc4)c(N4CCOCC4)s3)nc3ccccc3c2=O)cc1	10%	26 µM	60%	Non-toxic	53%	–	–	–	–
CSc1ccc(-c2cc(-c3nc4ccccc4c(=O)n3-c3ccccc3)sc2N2CCOCC2)cc1	0%	–	0%	Non-toxic	–	–	–	–	–
CSc1ccc(-c2cc(-c3nc4ccccc4c(=O)n3-c3ccccc3C)sc2N2CCOCC2)cc1	13%	–	15%	Non-toxic	–	–	–	–	–
CC(=O)Nc1ccc(-c2cc(-c3nc4ccccc4c(=O)n3-c3ccc(Cl)cc3)sc2N2CCOCC2)cc1	17%	–	0%	Non-toxic	–	–	–	–	–

Now from value to compound, other results behind:

inhibition [2]	IC50 [4]	SMILES	inhibition [1]	Activity [3]	Activity [5]	Activity [6]	Activity [7]	Activity [8]	Activity [9]
0%	7.1 µM	Cc1ccccc1-n1c(-c2cc(-c3ccncc3)c(N3CCOCC3)s2)nc2ccccc2c1=O	53%	Non-toxic	51%	–	–	–	–
32%	11.4 µM	O=c1c2ccccc2nc(-c2cc(-c3ccncc3)c(N3CCOCC3)s2)n1-c1ccc(Cl)cc1	68%	Non-toxic	52%	–	–	–	–
16%	–	CSc1ccc(-c2cc(-c3nc4ccccc4c(=O)n3-c3ccc(C)cc3)sc2N2CCOCC2)cc1	22%	Non-toxic	–	–	–	–	–
48%	–	Cc1cccc(-n2c(-c3cc(-c4ccc(S(C)(=O)=O)cc4)c(N4CCOCC4)s3)nc3ccccc3c2=O)c1	20%	Non-toxic	–	–	–	–	–
0%	–	COc1cccc(-n2c(-c3cc(-c4ccc(S(C)(=O)=O)cc4)c(N4CCOCC4)s3)nc3ccccc3c2=O)c1	20%	Non-toxic	–	–	–	–	–
35%	–	CC(=O)Nc1ccc(-c2cc(-c3nc4ccccc4c(=O)n3-c3ccc(C)cc3)sc2N2CCOCC2)cc1	4%	Non-toxic	–	–	–	–	–
31%	–	CC(=O)c1ccc(-n2c(-c3cc(-c4ccc(S(C)(=O)=O)cc4)c(N4CCOCC4)s3)nc3ccccc3c2=O)cc1	46%	Non-toxic	–	–	–	–	–
35%	10.3 µM	O=c1c2ccccc2nc(-c2cc(-c3ccncc3)c(N3CCOCC3)s2)n1-c1ccccc1Cl	80%	Non-toxic	43%	–	–	–	–
25%	–	CC(=O)c1ccc(-n2c(-c3cc(-c4ccccc4)c(N4CCOCC4)s3)nc3ccccc3c2=O)cc1	0%	Non-toxic	–	–	–	–	–
32%	–	Cc1ccccc1-n1c(-c2cc(-c3ccc(Cl)cc3)c(N3CCOCC3)s2)nc2ccccc2c1=O	1%	Non-toxic	–	–	–	–	–
11%	–	O=c1c2ccccc2nc(-c2cc(-c3ccccc3)c(N3CCOCC3)s2)n1-c1ccccc1	0%	Non-toxic	–	–	–	–	–
84%	10 µM	CC(=O)c1ccc(-n2c(-c3cc(-c4ccncc4)c(N4CCOCC4)s3)nc3ccccc3c2=O)cc1	66%	Non-toxic	81%	43%	Active	Active	Active
17%	–	Cc1ccc(-n2c(-c3cc(-c4ccccc4)c(N4CCOCC4)s3)nc3ccccc3c2=O)cc1	0%	Non-toxic	–	–	–	–	–
51%	–	Cc1ccc(-n2c(-c3cc(-c4ccc(S(C)(=O)=O)cc4)c(N4CCOCC4)s3)nc3ccccc3c2=O)cc1	55%	Non-toxic	–	–	–	–	–
0%	–	COc1ccccc1-n1c(-c2cc(-c3ccccc3)c(N3CCOCC3)s2)nc2ccccc2c1=O	0%	Non-toxic	–	–	–	–	–
23%	–	O=c1c2ccccc2nc(-c2cc(-c3ccccc3)c(N3CCOCC3)s2)n1-c1ccc(Cl)cc1	0%	Non-toxic	–	–	–	–	–
38%	–	O=c1c2ccccc2nc(-c2cc(-c3ccncc3)c(N3CCOCC3)s2)n1-c1ccccc1	30%	Non-toxic	–	–	–	–	–
29%	–	Cc1ccc(-n2c(-c3cc(-c4ccncc4)c(N4CCOCC4)s3)nc3ccccc3c2=O)cc1	26%	Non-toxic	–	–	–	–	–
